Results from ChEMBL document CHEMBL1157639, “Identification of inhibitors of drug-resistant Candida albicans strains from a library of bicyclic peptidomimetic compounds” (2010).

How the values were obtained:
[1] = biological target: Secreted aspartic protease 2 (Candida albicans) (UniProt P0CS83); test: Inhibition of Candida albicans SAP2 at 10 uM by spectrophotometry
How it was run: (§1)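 Sample was mixed with 1% (w/v) BSA substrate in 50 mM sodium citrate, pH 3.2, plus SAP2 protease (1 μg/mL stock solution) and incubated 30 min at 37 °C. The reaction was stopped with 10% TCA, kept 30 min on ice, and centrifuged; supernatant A280 was read. Percent inhibition was taken from ΔOD, with control proteinase minus proteinase plus pepstatin A set as 100%.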

[2] = biological target: Secreted aspartic protease 2 (Candida albicans) (UniProt P0CS83); test: Inhibition of Candida albicans SAP2 at 10 uM by spectrophotometry relative to pepstatin A; how it was run: as §1
[3] = biological target: Secreted aspartic protease 2 (Candida albicans) (UniProt P0CS83); test: Inhibition of Candida albicans SAP2 at 20 uM by spectrophotometry relative to pepstatin A; how it was run: as §1

Sequence of Secreted aspartic protease 2 (Candida albicans) (P0CS83 57-398 limits assumed): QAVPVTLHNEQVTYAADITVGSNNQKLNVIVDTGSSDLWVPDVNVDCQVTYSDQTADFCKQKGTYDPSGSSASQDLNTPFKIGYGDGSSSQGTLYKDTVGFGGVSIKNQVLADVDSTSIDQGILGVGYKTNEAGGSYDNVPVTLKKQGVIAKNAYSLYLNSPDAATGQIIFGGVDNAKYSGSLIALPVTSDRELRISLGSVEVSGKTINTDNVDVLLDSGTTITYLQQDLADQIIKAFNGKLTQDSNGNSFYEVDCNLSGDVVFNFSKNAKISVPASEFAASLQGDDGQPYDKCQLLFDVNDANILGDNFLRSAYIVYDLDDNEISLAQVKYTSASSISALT

Structure (SMILES) | inhibition [1] [%] | inhibition [2] [%] | inhibition [3] [%]
O=C([C@@H]1O[C@H]2CN(Cc3ccccc3)C[C@@H]1O2)N1CCOCC1 | 2 | 6 | 
O=C([C@@H]1O[C@H]2CN(Cc3ccccc3)C[C@@H]1O2)N1CCSCC1 | 2 | 6 | 
O=C(NC1CCCCC1)[C@@H]1O[C@@]2(c3ccccc3)CN(C(c3ccccc3)c3ccccc3)C(=O)[C@@H]1O2 | 0 | 0 | 
COC(=O)[C@H](CC(C)C)N1C[C@@]2(C)O[C@H](C(=O)N3CCN(Cc4ccccc4)CC3)[C@H](O2)C1=O | 28 | 57 | 
O=C([C@@H]1O[C@H]2CN(Cc3ccccc3)C[C@@H]1O2)N1CCCCC1 | 2 | 6 | 
CC(NC(=O)[C@@H]1O[C@@]2(c3ccccc3)CN(C(c3ccccc3)c3ccccc3)C(=O)[C@@H]1O2)c1ccccc1 (some centres undefined) | 0 | 0 | 
O=C([C@@H]1O[C@H]2CN(Cc3ccccc3)C(=O)[C@@H]1O2)N1CCOCC1 | 31 | 92 | 62
O=C1[C@@H]2O[C@H](CN1Cc1ccccc1)O[C@H]2C(=O)N1CCC[C@H]1CO |  |  | 48
CCCNC(=O)[C@@H]1O[C@@]2(c3ccccc3)CN(C(c3ccccc3)c3ccccc3)C[C@@H]1O2 | 3 | 12 | 
CCOC(=O)C1CCN(C(=O)[C@@H]2O[C@@H]3O[C@H]2C(=O)N(Cc2ccccc2)[C@H]3Cc2ccccc2)CC1 | 17 | 87 | 
CCOC(=O)N1CCN(C(=O)[C@@H]2O[C@@H]3O[C@H]2C(=O)N(Cc2ccccc2)[C@H]3Cc2ccccc2)CC1 | 17 | 87 | 
CC(C)CCNC(=O)[C@@H]1O[C@H]2CN(Cc3ccccc3)C[C@@H]1O2 | 3 | 13 | 
CN(CCN)C(=O)[C@@H]1O[C@H]2CN(Cc3ccccc3)C[C@@H]1O2 | 2 | 6 | 
O=C(NC1CC1)[C@@H]1O[C@H]2CN(Cc3ccccc3)C[C@@H]1O2 | 3 | 13 | 
O=C([C@@H]1O[C@@H]2O[C@H]1C(=O)N(Cc1ccccc1)[C@H]2Cc1ccccc1)N1CCSCC1 | 13 | 40 | 
O=C([C@@H]1O[C@@]2(c3ccccc3)CN(C(c3ccccc3)c3ccccc3)C(=O)[C@@H]1O2)N1CCN(CCO)CC1 | 5 | 19 | 
C#CCNC(=O)[C@@H]1O[C@H]2CN(Cc3ccccc3)C[C@@H]1O2 | 3 | 13 | 
O=C([C@@H]1O[C@H]2CN(Cc3ccccc3)C(=O)[C@@H]1O2)N1CCCNCC1 | 10 | 19 | 63
CCOC(=O)N1CCN(C(=O)[C@@H]2O[C@H]3CN(Cc4ccccc4)C(=O)[C@@H]2O3)CC1 | 10 | 19 | 74
O=C([C@@H]1O[C@@H]2O[C@H]1C(=O)N(Cc1ccccc1)[C@H]2Cc1ccccc1)N1CCCNCC1 | 17 | 87 | 
O=C([C@@H]1O[C@@]2(c3ccccc3)CN(C(c3ccccc3)c3ccccc3)C[C@@H]1O2)N1CCCCC1 | 6 | 23 | 

Structure (SMILES) | inhibition [1] [%] | inhibition [2] [%] | inhibition [3] [%]
O=C1[C@@H]2O[C@H](CN1Cc1ccccc1)O[C@H]2C(=O)N1CCC[C@@H]1CO |  |  | 34
O=C(NCC(F)(F)F)[C@@H]1O[C@H]2CN(Cc3ccccc3)C(=O)[C@@H]1O2 | 22 | 87 | 
CCCCNC(=O)[C@@H]1O[C@@]2(c3ccccc3)CN(C(c3ccccc3)c3ccccc3)C[C@@H]1O2 | 3 | 12 | 
CCOC(=O)C1CCN(C(=O)[C@@H]2O[C@@]3(c4ccccc4)CN(C(c4ccccc4)c4ccccc4)C(=O)[C@@H]2O3)CC1 | 5 | 19 | 
O=C(NC1CCCCC1)[C@@H]1O[C@@H]2O[C@H]1C(=O)N(Cc1ccccc1)[C@H]2Cc1ccccc1 | 36 | 73 | 
O=C([C@@H]1O[C@H]2CN(Cc3ccccc3)C(=O)[C@@H]1O2)N1CCSCC1 |  |  | 58
NC(=O)C1O[C@H]2CN(Cc3ccccc3)C(=O)[C@@H]1O2 (single isomer, unassigned) | 4 | 18 | 
CCOC(=O)N1CCN(C(=O)[C@@H]2O[C@@]3(c4ccccc4)CN(C(c4ccccc4)c4ccccc4)C(=O)[C@@H]2O3)CC1 | 5 | 19 | 
CC(NC(=O)[C@@H]1O[C@@H]2O[C@H]1C(=O)N(Cc1ccccc1)[C@H]2Cc1ccccc1)c1ccccc1 (some centres undefined) | 8 | 42 | 
O=C([C@@H]1O[C@@]2(c3ccccc3)CN(C(c3ccccc3)c3ccccc3)C[C@@H]1O2)N1CCSCC1 | 6 | 23 | 
C#CCNC(=O)[C@@H]1O[C@@]2(c3ccccc3)CN(C(c3ccccc3)c3ccccc3)C[C@@H]1O2 | 3 | 12 | 
O=C([C@@H]1O[C@@H]2O[C@H]1C(=O)N(Cc1ccccc1)[C@H]2Cc1ccccc1)N1CCOCC1 | 13 | 40 | 
CCCNC(=O)[C@@H]1O[C@H]2CN(Cc3ccccc3)C[C@@H]1O2 | 3 | 13 | 
CN(CCN)C(=O)[C@@H]1O[C@@]2(c3ccccc3)CN(C(c3ccccc3)c3ccccc3)C[C@@H]1O2 | 6 | 23 | 
CCOC(=O)C1CCN(C(=O)[C@@H]2O[C@@]3(c4ccccc4)CN(C(c4ccccc4)c4ccccc4)C[C@@H]2O3)CC1 | 6 | 23 | 
O=C([C@@H]1O[C@@]2(c3ccccc3)CN(C(c3ccccc3)c3ccccc3)C(=O)[C@@H]1O2)N1CCOCC1 | 5 | 19 | 
O=C([C@H]1O[C@H]2CN(Cc3ccccc3)C(=O)[C@@H]1O2)N1CCCCC1 |  |  | 50
O=C(NCC(F)(F)F)[C@@H]1O[C@@]2(c3ccccc3)CN(C(c3ccccc3)c3ccccc3)C[C@@H]1O2 | 3 | 12 | 
CCCCCNC(=O)[C@@H]1O[C@@]2(c3ccccc3)CN(C(c3ccccc3)c3ccccc3)C(=O)[C@@H]1O2 | 0 | 0 | 
O=C(NCC(F)(F)F)[C@@H]1O[C@@H]2O[C@H]1C(=O)N(Cc1ccccc1)[C@H]2Cc1ccccc1 | 8 | 42 | 

Now from value to compound:

inhibition [1] [%] | inhibition [2] [%] | inhibition [3] [%] | Structure (SMILES)
4 | 18 |  | CCCCNC(=O)[C@@H]1O[C@H]2CN(Cc3ccccc3)C(=O)[C@@H]1O2
 |  | 33 | CC(C)C[C@@H](CO)NC(=O)[C@H]1OC2CN(Cc3ccccc3)C(=O)C1O2 (single isomer, unassigned)
 |  | 30 | O=C(N[C@H](CO)Cc1ccccc1)[C@@H]1O[C@H]2CN(Cc3ccccc3)C(=O)[C@@H]1O2
 |  | 29 | CC(C)C[C@H](CO)NC(=O)[C@@H]1O[C@H]2CN(Cc3ccccc3)C(=O)[C@H]1O2
13 | 40 |  | O=C([C@@H]1O[C@@H]2O[C@H]1C(=O)N(Cc1ccccc1)[C@H]2Cc1ccccc1)N1CCN(CCO)CC1
 |  | 60 | CC(C)C[C@H](CO)NC(=O)[C@H]1O[C@@H]2CN(Cc3ccccc3)C(=O)[C@@H]1O2
 |  | 31 | O=C(N[C@@H](CO)c1ccccc1)[C@@H]1O[C@H]2CN(Cc3ccccc3)C(=O)[C@@H]1O2
22 | 87 |  | CCCCCNC(=O)[C@@H]1O[C@H]2CN(Cc3ccccc3)C(=O)[C@@H]1O2
17 | 87 |  | CC(C)C[C@@H](CO)NC(=O)[C@@H]1O[C@@H]2O[C@H]1C(=O)N(Cc1ccccc1)[C@H]2Cc1ccccc1
 |  | 23 | O=C(NCCCO)[C@@H]1O[C@H]2CN(Cc3ccccc3)C(=O)[C@@H]1O2
8 | 42 |  | CCCCCCNC(=O)[C@@H]1O[C@@H]2O[C@H]1C(=O)N(Cc1ccccc1)[C@H]2Cc1ccccc1
22 | 87 |  | CC(NC(=O)[C@@H]1O[C@H]2CN(Cc3ccccc3)C(=O)[C@@H]1O2)c1ccccc1 (some centres undefined)
 |  | 35 | CC(C)C[C@@H](CO)N(Cc1ccccc1)C(=O)[C@@H]1O[C@H]2CN(Cc3ccccc3)C(=O)[C@@H]1O2
4 | 18 |  | CNC(=O)[C@@H]1O[C@H]2CN(Cc3ccccc3)C(=O)[C@@H]1O2
29 | 87 |  | CC(C)CCNC(=O)[C@@H]1O[C@@H]2O[C@H]1C(=O)N(Cc1ccccc1)[C@H]2Cc1ccccc1
4 | 18 |  | O=C(NCc1ccccc1)[C@@H]1O[C@H]2CN(Cc3ccccc3)C(=O)[C@@H]1O2
 |  | 35 | C[C@@H](CO)NC(=O)[C@@H]1O[C@H]2CN(Cc3ccccc3)C(=O)[C@@H]1O2
 |  | 71 | O=C(NCCO)[C@@H]1O[C@H]2CN(Cc3ccccc3)C(=O)[C@@H]1O2
4 | 18 |  | CC(C)CNC(=O)[C@@H]1O[C@H]2CN(Cc3ccccc3)C(=O)[C@@H]1O2
17 | 87 |  | CN(CCN)C(=O)[C@@H]1O[C@@H]2O[C@H]1C(=O)N(Cc1ccccc1)[C@H]2Cc1ccccc1
 |  | 63 | NCCNC(=O)[C@@H]1O[C@H]2CN(Cc3ccccc3)C(=O)[C@@H]1O2
8 | 42 |  | CCCCNC(=O)[C@@H]1O[C@@H]2O[C@H]1C(=O)N(Cc1ccccc1)[C@H]2Cc1ccccc1
29 | 87 |  | CNC(=O)[C@@H]1O[C@@H]2O[C@H]1C(=O)N(Cc1ccccc1)[C@H]2Cc1ccccc1
8 | 42 |  | C#CCNC(=O)[C@@H]1O[C@@H]2O[C@H]1C(=O)N(Cc1ccccc1)[C@H]2Cc1ccccc1
29 | 87 |  | O=C(NC1CC1)[C@@H]1O[C@@H]2O[C@H]1C(=O)N(Cc1ccccc1)[C@H]2Cc1ccccc1
36 | 73 |  | CCCNC(=O)[C@@H]1O[C@@H]2O[C@H]1C(=O)N(Cc1ccccc1)[C@H]2Cc1ccccc1
 |  | 29 | O=C(N[C@@H](CO)Cc1ccccc1)[C@@H]1O[C@H]2CN(Cc3ccccc3)C(=O)[C@@H]1O2
